Assay results collected from several papers.
Lines come from different studies, so protocols differ.
Target: Tyrosine-protein kinase Fer (FER, Homo sapiens, UniProt P16591)

Structure (SMILES) | test | conditions | endpoint | value
Cc1ccc(C(=O)Nc2ccc(CN3CCN(C)CC3)c(C(F)(F)F)c2)cc1C#Cc1cnc2cccnn12 | enzyme activity | 23.5 nM | remaining activity | 94%
O=C1NC(=O)c2cc(Nc3ccc(F)cc3)c(Nc3ccc(F)cc3)cc21 | cell-free assay | 0.5 µM | remaining signal | 96.4%
COc1cc2ncnc(Nc3ccc(Oc4ccccc4)cc3C)c2cc1OC | enzyme activity, inhibitor | 1 µM | inhibition | 54%
CCN(CC)c1ccc(C2=NNC(=O)CC2C)cc1[N+](=O)[O-] (centres unmarked) | enzyme activity, inhibitor | 10 µM | remaining activity | 119%
O=C1NC(c2ccccn2)Sc2ccccc21 (centres unmarked) | cell-free assay, competition with immobilised ligand | 1 µM | remaining binding | 84%
Nc1ncnc2occ(-c3ccc(NC(=O)Nc4cc(C(F)(F)F)ccc4F)cc3)c12 | cell-free assay | 20 µM | remaining signal | 9%
COc1cc2ncnc(Nc3ccc(F)c(Cl)c3)c2cc1OCCCN1CCOCC1 | cell-free assay | 0.5 µM | remaining signal | 94.1%
CN1CC(Oc2cnc(C#N)cc2-c2ccn3nc(NC(=O)C4CC4)cc3c2)C1 | enzyme activity, inhibitor | 1 µM | inhibition | 1%
O=C1Nc2ccc(Cl)cc2C1=Cc1cc(Cl)c(O)c(Cl)c1 | cell-free assay | 0.5 µM | remaining signal | 92.1%
Cc1sc(C(=O)NC2COC2)cc1-n1cc(NC(=O)Nc2c(F)cccc2Cl)cn1 | enzyme activity, inhibitor | 10 µM | remaining activity | 90%
Cc1ccc(Nc2nccc(N(C)c3ccc4c(C)n(C)nc4c3)n2)cc1S(N)(=O)=O | enzyme activity, inhibitor | 0.3 µM | inhibition | -24%
CC(=O)N1CCC(c2ccc(C(=O)NC3=NCCN3)cc2C(F)(F)F)CC1 | cell-free assay, competition with immobilised ligand | 1 µM | remaining binding | 93%
O=C(O)c1ccc2c3c1cccc3c(=O)n1c3ccccc3nc21 | enzyme activity, inhibitor | 0.5 µM | remaining activity | 96.5%
Nc1cnc(N2CCc3cc(S(=O)(=O)Nc4c(F)cc(Cl)cc4F)cc(N4CCCC4=O)c32)nc1 | cell-free assay, competition with immobilised ligand | 1 µM | remaining binding | 100%
O=c1c2ccccc2[nH]c(=S)n1CCN1CCC(=C(c2ccc(F)cc2)c2ccc(F)cc2)CC1 | enzyme activity, inhibitor | 0.5 µM | remaining activity | 95.2%
COc1cc2nccc(Oc3ccc(NC(=O)c4c5n(n(-c6ccc(F)cc6)c4=O)CCCC5)cc3)c2cc1OC | enzyme activity, inhibitor | 0.1 µM | inhibition | -14%

Structure (SMILES) | test | conditions | endpoint | value
CC/C(=N\NC(=O)NCc1cccc(O)c1)c1ccc(O)c(C)c1O | enzyme activity, inhibitor | 0.1 µM | inhibition | -2.3%
COc1cc2nccc(Oc3ccc(NC(=S)NC(=O)c4ccccc4C)cc3)c2cc1OC | enzyme activity, inhibitor | 0.5 µM | remaining activity | 58.2%
CCCOc1ccc(OC)c(F)c1C(=O)c1ccc(C(=O)N[C@@H]2CNC[C@H]2NC(=O)c2ccc3[nH]ncc3c2)cc1 | enzyme activity, inhibitor | 10 µM | remaining activity | 105%
CO[C@@H](C)c1c(Nc2ccc([C@H](N(C)C(=O)C3CCS(=O)(=O)CC3)C(F)(F)F)cc2)cnc2cc(Cl)nn12 | cell-free assay, competition with immobilised ligand | 1 µM | remaining binding | 88%
C[S+]([O-])c1ccc(-c2nc(-c3ccncc3)c(-c3ccc(F)cc3)[nH]2)cc1 (centres unmarked) | cell-free assay | 0.5 µM | remaining signal | 95%
O=C(Nc1cnn(-c2csc(C(=O)NC3COC3)c2)c1)Nc1ccccc1Cl | enzyme activity, inhibitor | 5 µM | remaining activity | 101%
c1nc2c(Nc3ccc4c(c3)OCCO4)nc(Nc3ccc4c(c3)OCCO4)nc2[nH]1 | enzyme activity, inhibitor | 10 µM | activity vs control | 5.7%
C[C@H](c1ccc(F)cc1)N(Cc1cccc(C(=O)O)c1)C(=O)c1cnc2ccccc2c1 | cell-free assay, competition with immobilised ligand | 1 µM | remaining binding | 100%
CC(C)(C)c1nc(-c2cccc(NS(=O)(=O)c3c(F)cccc3F)c2F)c(-c2ccnc(N)n2)s1 | enzyme activity, inhibitor, radiometric | 1 µM | remaining activity | 94%
CC1=C(C#N)C(c2ccc3c(c2)c(NC(=O)c2ccccc2C)nn3C)C(C#N)=C(C)N1 | cell-free assay, competition with immobilised ligand | 1 µM | remaining binding | 88%
Cc1ccc(NC(=O)c2ccc(C)c(C(F)(F)F)c2)cc1C#Cc1nn(C2CCC(O)CC2)c2ncnc(N)c12 (centres unmarked) | cell-free assay | 10 µM | remaining signal | 67%
Cc1cc(NC(=O)c2cccc3cc(-c4cccc5[nH]nc(N)c45)ccc23)ccc1F | enzyme activity, inhibitor | 0.1 µM | activity vs control | 106%
COc1ccc2c(c1)O[C@@H](c1ccc(OC)c(OC)c1)C[C@H]2NC(=O)C1(c2ccc3c(c2)OC(F)(F)O3)CC1 | cell-free assay, competition with immobilised ligand | 1 µM | remaining binding | 100%
CNC(=O)c1cc(Oc2ccc(NC(=O)Nc3ccc(Cl)c(C(F)(F)F)c3)cc2)ccn1 | enzyme activity, inhibitor | 10 µM | inhibition | -30%
COc1cccc(CNC(=O)c2nc3scc(COCc4ccc(C(=O)O)cc4)c3c(=O)[nH]2)c1 | cell-free assay, competition with immobilised ligand | 1 µM | remaining binding | 100%
CCN(CC)CCNC(=O)c1c(C)[nH]c(/C=C2\C(=O)Nc3ccc(F)cc32)c1C | enzyme activity, inhibitor | 10 µM | inhibition | 55%
